Measurements taken from ChEMBL document CHEMBL3352362, “Discovery of a novel, first-in-class, orally bioavailable azaindole inhibitor (VX-787) of influenza PB2” (J Med Chem, 2014).

Key:
Influenza A virus [1] = assay: Antiviral activity against Influenza A virus A/Puerto Rico/8/34 infected in BALB/c mouse assessed as body weight loss at 10 mg/kg bid treated after 48 hrs of infection for 10 days; assay type: functional; conditions: A/Puerto Rico/8/1934(H1N1)
Method in brief: (§1)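 Male BALB/c mice, 8 per study, inoculated intranasally with mouse-adapted A/PR/8/34 at 5e3 TCID50/mouse. Twice-daily treatment began 48 h after infection. Survival and body weight were followed.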

Influenza A virus [2] = assay: Antiviral activity against Influenza A virus A/Puerto Rico/8/34 infected in BALB/c mouse assessed as body weight loss at 3 mg/kg bid treated after 48 hrs of infection for 10 days; assay type: functional; conditions: A/Puerto Rico/8/1934(H1N1); method in brief: as §1
Influenza A virus [3] = assay: Antiviral activity against Influenza A virus A/Puerto Rico/8/34 infected in BALB/c mouse assessed as body weight loss at 30 mg/kg bid treated after 48 hrs of infection for 10 days; assay type: functional; conditions: A/Puerto Rico/8/1934(H1N1); method in brief: as §1
[4] = Antiviral activity against Influenza A virus A/California/07/2009 infected in MDCK cells assessed as cell protection after 3 days by cytopathic effect assay; assay type: functional, cell-based, Influenza A virus (A/California/07/2009(H1N1)); conditions: 72 h
Method in brief: (§2)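 MDCK cells incubated with test compound and influenza A virus for 72 h (3-day CPE format). Cell viability read by an ATP end point. EC50 is the concentration giving 50% cell protection; mean of N = 3 or greater.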

Influenza A virus [5] = assay: Antiviral activity against Influenza A virus A/Puerto Rico/8/34 infected in BALB/c mouse assessed as mouse survival at 1 to 10 mg/kg bid treated after 48 hrs of infection for 10 days; assay type: functional, A/Puerto Rico/8/1934(H1N1); conditions: dose mg/kg 1-10; method in brief: as §1
[6] = target: Glycogen synthase kinase-3 beta (Homo sapiens, UniProt P49841); assay: Inhibition of GSK3beta (unknown origin)
Sequence of Glycogen synthase kinase-3 beta (P49841 whole entry): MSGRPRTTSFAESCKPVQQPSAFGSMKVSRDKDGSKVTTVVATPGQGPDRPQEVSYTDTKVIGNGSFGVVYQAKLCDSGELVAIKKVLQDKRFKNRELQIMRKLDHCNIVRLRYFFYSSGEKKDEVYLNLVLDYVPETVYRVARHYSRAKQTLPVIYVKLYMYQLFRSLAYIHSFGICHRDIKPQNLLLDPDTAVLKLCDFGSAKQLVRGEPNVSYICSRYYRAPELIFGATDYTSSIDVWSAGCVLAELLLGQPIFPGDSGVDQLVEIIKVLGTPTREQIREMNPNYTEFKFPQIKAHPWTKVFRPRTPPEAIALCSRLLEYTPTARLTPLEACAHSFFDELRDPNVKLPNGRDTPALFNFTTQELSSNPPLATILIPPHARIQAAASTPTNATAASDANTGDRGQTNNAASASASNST

[7] = target: Voltage-gated inwardly rectifying potassium channel KCNH2 (Homo sapiens, UniProt Q12809); assay: Inhibition of human ERG at > 30 uM relative to control
Sequence of Voltage-gated inwardly rectifying potassium channel KCNH2 (Q12809 whole entry): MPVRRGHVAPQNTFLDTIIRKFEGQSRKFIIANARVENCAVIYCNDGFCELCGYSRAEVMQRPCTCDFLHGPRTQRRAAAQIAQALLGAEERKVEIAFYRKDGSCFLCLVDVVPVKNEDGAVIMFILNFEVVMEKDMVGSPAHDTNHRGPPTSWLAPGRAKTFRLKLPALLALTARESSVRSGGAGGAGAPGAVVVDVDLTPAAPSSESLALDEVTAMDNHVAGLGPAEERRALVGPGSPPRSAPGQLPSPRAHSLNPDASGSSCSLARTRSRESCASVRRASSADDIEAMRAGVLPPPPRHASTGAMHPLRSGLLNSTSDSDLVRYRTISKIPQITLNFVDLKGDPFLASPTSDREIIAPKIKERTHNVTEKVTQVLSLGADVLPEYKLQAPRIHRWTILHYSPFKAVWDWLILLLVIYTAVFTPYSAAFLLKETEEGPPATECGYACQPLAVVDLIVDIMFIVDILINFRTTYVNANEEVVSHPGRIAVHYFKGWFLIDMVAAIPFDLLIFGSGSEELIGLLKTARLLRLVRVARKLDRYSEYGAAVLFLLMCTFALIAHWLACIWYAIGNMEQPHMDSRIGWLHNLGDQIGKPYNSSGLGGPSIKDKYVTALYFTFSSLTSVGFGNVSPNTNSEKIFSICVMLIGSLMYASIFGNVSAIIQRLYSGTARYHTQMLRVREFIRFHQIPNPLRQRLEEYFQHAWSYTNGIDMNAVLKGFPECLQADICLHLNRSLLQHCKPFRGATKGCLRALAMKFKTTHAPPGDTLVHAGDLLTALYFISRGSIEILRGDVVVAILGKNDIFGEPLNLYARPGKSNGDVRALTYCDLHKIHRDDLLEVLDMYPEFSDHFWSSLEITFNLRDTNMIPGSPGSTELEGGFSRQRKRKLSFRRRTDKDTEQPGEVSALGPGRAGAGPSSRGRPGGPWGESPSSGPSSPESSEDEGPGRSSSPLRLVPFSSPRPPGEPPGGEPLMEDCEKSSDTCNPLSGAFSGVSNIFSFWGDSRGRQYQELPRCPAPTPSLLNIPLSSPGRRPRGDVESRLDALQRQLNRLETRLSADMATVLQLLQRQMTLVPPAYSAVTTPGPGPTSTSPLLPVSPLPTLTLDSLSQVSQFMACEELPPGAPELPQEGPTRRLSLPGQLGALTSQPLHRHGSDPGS
Method in brief: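 hERG tested by manual patch clamp.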

[8] = Antiviral activity against Influenza A virus A/Mexico/4108/2009 infected in MDCK cells assessed as cell protection after 3 days by cytopathic effect assay; assay type: functional, cell-based, Influenza A virus (A/Mexico/4108/2009(H1N1)); conditions: 72 h; method in brief: as §2
Influenza A virus [9] = assay: Antiviral activity against Influenza A virus A/Puerto Rico/8/34 infected in BALB/c mouse assessed as body weight loss at 1 mg/kg bid treated after 48 hrs of infection for 10 days; assay type: functional; conditions: A/Puerto Rico/8/1934(H1N1); method in brief: as §1
[10] = target: Adenosine receptor A2a (Homo sapiens) (UniProt P29274); assay: Inhibition of human adenosine A2A receptor at 10 uM relative to control
Sequence of Adenosine receptor A2a (Homo sapiens) (P29274 whole entry): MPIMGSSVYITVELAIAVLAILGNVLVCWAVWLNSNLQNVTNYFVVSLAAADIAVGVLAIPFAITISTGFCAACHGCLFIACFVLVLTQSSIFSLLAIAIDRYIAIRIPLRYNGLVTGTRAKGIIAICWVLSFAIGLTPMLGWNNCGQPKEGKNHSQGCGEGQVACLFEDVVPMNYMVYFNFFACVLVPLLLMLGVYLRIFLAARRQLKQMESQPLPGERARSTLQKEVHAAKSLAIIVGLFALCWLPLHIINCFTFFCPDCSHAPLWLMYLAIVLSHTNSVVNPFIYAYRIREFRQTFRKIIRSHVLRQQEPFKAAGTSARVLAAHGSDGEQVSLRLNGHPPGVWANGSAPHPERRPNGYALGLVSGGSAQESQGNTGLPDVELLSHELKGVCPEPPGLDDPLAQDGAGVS
Method in brief: (§3)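 Competitive binding panel of 68 receptors, ion channels and other targets, run at 10 μM compound; percent inhibition reported.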

[11] = Half life in rat at 3 mg/kg, iv; assay type: ADME, organism-based; set-up: dose 3 mg/kg, route intravenous; conditions: in vivo
[12] = AUC in mouse at 30 mg/kg; assay type: ADME, organism-based; set-up: dose 30 mg/kg; conditions: plasma
Influenza A virus [13] = assay: Antiviral activity against Influenza A virus A/Puerto Rico/8/34 infected in MDCK cells assessed as cell protection after 3 days by cytopathic effect assay; assay type: functional, organism-based; conditions: A/Puerto Rico/8/1934(H1N1), 72 h; method in brief: as §2
[14] = Cmax in rat at 3 mg/kg, po; assay type: ADME, organism-based; set-up: dose 3 mg/kg, route oral; conditions: in vivo
[15] = Antiviral activity against Influenza A virus A/Georgia/20/2006 infected in MDCK cells assessed as cell protection after 3 days by cytopathic effect assay; assay type: functional, cell-based, Influenza A virus (A/Georgia/20/2006(H1N1)); conditions: 72 h; method in brief: as §2
[16] = Clearance in rat at 3 mg/kg, iv; assay type: ADME, organism-based; set-up: dose 3 mg/kg, route intravenous; conditions: in vivo
[17] = Antiviral activity against Influenza A virus A/New York/18/2009 infected in MDCK cells assessed as cell protection after 3 days by cytopathic effect assay; assay type: functional, cell-based, Influenza A virus (A/New York/18/2009(H1N1)); conditions: 72 h; method in brief: as §2
[18] = Antiviral activity against Influenza A virus A/Viet Nam/1203/2004(H5N1) infected in MDCK cells assessed as cell protection after 3 days by cytopathic effect assay; assay type: functional, cell-based; conditions: 72 h; method in brief: as §2
[19] = AUC in rat at 3 mg/kg, po; assay type: ADME, organism-based; set-up: dose 3 mg/kg, route oral; conditions: plasma
[20] = target: T1, Adenosine receptor A1 (Homo sapiens) (UniProt P30542); assay: Inhibition of human adenosine A1 receptor at 10 uM relative to control; method in brief: as §3
T1 sequence (whole entry): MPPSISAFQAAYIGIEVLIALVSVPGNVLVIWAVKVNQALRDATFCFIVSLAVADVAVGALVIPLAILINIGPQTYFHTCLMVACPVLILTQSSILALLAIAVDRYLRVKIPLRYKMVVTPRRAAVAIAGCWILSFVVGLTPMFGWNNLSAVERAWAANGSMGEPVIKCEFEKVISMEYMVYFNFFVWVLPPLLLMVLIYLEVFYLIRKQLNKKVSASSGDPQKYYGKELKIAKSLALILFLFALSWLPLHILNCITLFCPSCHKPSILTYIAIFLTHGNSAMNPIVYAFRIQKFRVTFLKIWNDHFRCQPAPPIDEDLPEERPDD

[21] = Inhibition of CYP450 (unknown origin) at > 30 uM; assay type: ADME; conditions: human
[22] = Cmax in mouse at 30 mg/kg; assay type: ADME, organism-based; set-up: dose 30 mg/kg; conditions: in vivo
[23] = Oral bioavailability in rat at 3 mg/kg; assay type: ADME, organism-based; conditions: in vivo
[24] = Antiviral activity against Influenza A virus A/Texas/48/2009 infected in MDCK cells assessed as cell protection after 3 days by cytopathic effect assay; assay type: functional, cell-based, Influenza A virus (A/Texas/48/2009(H1N1)); conditions: 72 h; method in brief: as §2

In the case of O=C(O)[C@H]1C2CCC(CC2)[C@@H]1Nc1nc(-c2c[nH]c3ncc(F)cc23)ncc1F [PIMODIVIR], the inhibition in vivo at 10 mg/kg (Influenza A virus [1]) is reported as 7.1%, the inhibition in vivo at 3 mg/kg (Influenza A virus [2]) is reported as 10.9% and the inhibition in vivo at 30 mg/kg (Influenza A virus [3]) is reported as 30%. For the same compound, the EC50 [4] was 1.8 nM, the Survival (Influenza A virus [5]) was 100% and the Ki [6] was 1600 nM. The “inhibition (INH)” value [7] was “Not Active”, the EC50 [8] was 2.7 nM and the inhibition in vivo at 1 mg/kg (Influenza A virus [9]) was 22.5%. The inhibition [10] was 62%, the half-life [11] was 3.5 h and the AUC [12] was 22000 ng·h/mL. The EC50 (Influenza A virus [13]) was 0.32 nM, the Cmax [14] was 80 ng/mL and the EC50 [15] was 2.6 nM. For the same compound, the clearance [16] was 26 mL/min/kg, the EC50 [17] was 0.59 nM and the EC50 [18] was less than 0.15 nM. The AUC [19] was 500 ng·h/mL, the inhibition [20] was 96% and the “inhibition (INH)” value [21] was “Not Active”. For the same compound, the Cmax [22] was 18000 ng/mL, the bioavailability [23] was 26% and the EC50 [24] was 2.8 nM.
